# Assay results: publication PMC6990463 (Cellular physiology and biochemistry : international …, 2019)
# Peptide text beside a SMILES is read from it. * marks the point of attachment. Cbz = O=C(OCc1ccccc1)*; CH2F = FC*
# What was measured:
# sXBP1 = assay: ER stress assay; assay type: cell-based, human; details: 60 μM STF-83010 pre-treatment 3 h
# Procedure, shortened: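 WM266–4 cells (0.2 × 10^6, E-MEM + 10% FBS, 24-well) pre-treated 24 h after seeding with 60 μM STF-83010 or vehicle for 3 h. RNA extracted with TRI reagent; amplified products run on 2% agarose with GelGreen and quantified. sXBP-1 expressed as % of total XBP-1 (sXBP-1 + XBP-1).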
# M14 = assay: Cell viability assay; assay type: cell-based; details: Homo sapiens, M14, 72 h, read-out: IC50, viability M14 (M)
# SKMEL2 = assay: Cell viability assay; assay type: cell-based; details: Homo sapiens, SK-MEL-2, 72 h, read-out: IC50, viability SKMEL2 (M)
# Procedure, shortened: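 Cells plated in 384-well format. Test compound as a 10-point 1:3 dilution series prepared from 300 μM; dabrafenib as assay control. Incubated 72 h at 37 °C, 5% CO2. CellTiter-Glo added for 15 min at room temperature; luminescence read. Viability normalised to media-only (0%) and DMSO-treated cells (100%). S/B, CV and Z′ computed per plate.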
# WM115 = assay: Cell viability assay; assay type: cell-based; details: Homo sapiens, WM-115, 72 h, read-out: IC50, viability WM115 (F)
# WM266–4 = assay: Cell viability assay; assay type: cell-based, human; details: for WM266–4 viability, inhibitor alone: 50 μM inhibitor, 72 h
# SKMEL28 = details: read-out: IC50, viability SKMEL28; V600E BRAF/R24C CDK4 primary; cited from earlier work
# metastatic melanoma = details: BRAF-mutant metastatic melanoma; cited from earlier work
# WM266–4 cells = assay: Annexin V flow cytometry assay; assay type: cell-based, human; details: 4 h, staurosporine 1 μM
# Procedure, shortened: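 WM266–4 cells (1,000,000/flask, EMEM + 10% FBS + 1% pen/strep) adhered overnight. 24 h after plating, optional 2 h pre-treatment with Z-VAD-FMK 10 μM. Test compound 100 μM or staurosporine 1 μM (control) for 4, 24 and 48 h. Adherent plus floating cells pooled, Annexin V-FITC stained, and viable, necrotic, early and late apoptotic cells counted by flow cytometry.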
# PC-3 cells = details: read-out: IC50, apoptotic cell death of PC-3 cells; cited from earlier work
# cleaved lamin A/C = assay: Western blotting for Lamin A/C in WM266–4 cells; assay type: cell-based, human; details: LY294002 10 μM, 2155–14 100 μM
# Procedure, shortened: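 WM266–4 cells (1 × 10^6, E-MEM + 10% FBS, 6 cm plates) pre-treated after 24 h with caspase inhibitors for 3 h or autophagy inhibitors (LY294002 10 μM, hydroxychloroquine) for 1 h. Test compound given at various doses and times, with or without inhibitors; controls staurosporine 1 μM, rapamycin 10 μM + chloroquine 5 μM. Lysates blotted with polyclonal lamin A/C antibody (1:1000).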
# LC3-II = assay: Western blotting for LC3 in WM266–4 cells; assay type: cell-based, human
# Procedure, shortened: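 1 × 10^6 cells seeded (WM266–4 in E-MEM, M14 in RPMI-1640; + 10% FBS) in 6 cm plates. Test compound at various doses and times; controls rapamycin 10 μM + chloroquine 5 μM, staurosporine 1 μM. Lysates blotted with polyclonal LC3 A/B antibody (1:1000); bands normalised to β-actin, as fold of untreated; n=3.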
molecule,measurement,setting,value
O=S(=O)(N=Cc1c(O)ccc2ccccc12)c1cccs1 [STF-83010],effect on sXBP1 formation by 2155–14,sXBP1,inhibited
CCCS(=O)(=O)Nc1ccc(F)c(C(=O)c2c[nH]c3ncc(-c4ccc(Cl)cc4)cc23)c1F [vemurafenib],IC50,M14,1e-06 ± 2e-07 M
same,IC50,SKMEL2,1.4e-06 ± 7e-07 M
same,IC50,WM115,5 ± 0.9 µM
same,IC50,"WM266–4; Homo sapiens, WM 266-4, 72 h, read-out: IC50, viability WM266–4 (F)",3000 ± 400 nM
same,IC50,SKMEL28,4.6 µM
same,median progression-free survival (PFS),metastatic melanoma,6.9 months
CN[C@@H]1C[C@H]2O[C@@](C)([C@@H]1OC)n1c3ccccc3c3c4c(c5c6ccccc6n2c5c31)C(=O)NC4 [staurosporine],apoptosis detection,WM266–4 cells,apoptosis was detected
CC(C)[C@H](NC(=O)OCc1ccccc1)C(=O)N[C@H](C=O)Cc1ccccc1 [MDL-28170] (Cbz-Val-Phe-aldehyde),"WM266–4 viability 24 h after addition of 2155–14, inhibitor pre-incubation","WM266–4; caspase inhibitors 10 μM, calpain inhibitors 25 μM, 2155–14 100 μM",further decreased cell viability
O=c1c(O)c(-c2ccc(O)c(O)c2)oc2cc(O)cc(O)c12 [quercetin],IC50,PC-3 cells,100 µM
Z-IETD-FMK: selective caspase 8 inhibitor,"WM266–4 viability, inhibitor alone",WM266–4,completely inhibited cell viability
same,"WM266–4 cells viable, 2155–14 in combination with inhibitor","WM266–4; 48 h, 2155–14 100 μM, caspase inhibitors 10 μM, calpain inhibitor 25 μM",25%
O=c1cc(N2CCOCC2)oc2c(-c3ccccc3)cccc12 [LY294002],effect of pre-treatment on cleaved lamin A/C levels in cells treated with 2155–14,cleaved lamin A/C,no effect
same,"LC3-II levels, fold of untreated control",LC3-II; LY294002 10 μM alone,20 fold
same,"LC3-II levels, fold of untreated control",LC3-II; combination of LY294002 10 μM and 2155–14 100 μM,~ 40 fold
CC(C)(C)c1nc(-c2cccc(NS(=O)(=O)c3c(F)cccc3F)c2F)c(-c2ccnc(N)n2)s1 [dabrafenib],median progression-free survival (PFS),metastatic melanoma,6.9 months
Cbz-Val-Ala-Asp-CH2F,"WM266–4 viability, inhibitor alone",WM266–4,completely inhibited cell viability
